38 compounds from ChEMBL document CHEMBL4513216, “Probing the Open Global Health Chemical Diversity Library for Multistage-Active Starting Points for Next-Generation Antimalarials” (ACS Infect Dis, 2020) can be followed below.

A short description of the data set: Toxicity liver stage against HepG2, at 10uM. Also noted: test concentration 10 uM, cell line HepG2-A16-CD81EGFP. The note with it: human, HepG2-A16-CD81EGFP cells; read-out: INHIBITION
It is filed as cell-based. The essentials:
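Uninfected HepG2-A16-CD81EGFP cells, 3 × 10^3 per well, 1536-well, plated on prespotted compound at 10 μM final, parasite-free screening media added to match infected plates; puromycin 10 μM positive, DMSO 0.5% negative; run in parallel with 48 h PbLuc assay at 37 °C, 5% CO2; viability by CellTiter-Glo luminescence, normalized to controls.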
Take `COc1cccc(N2CCN(C(=O)c3noc4c3CCCC4)CC2)c1`: the cytotoxicity at 10 µM came to 11.7%.

In the case of `CN1CC=C(c2noc(CCC(=O)N3CCOCC3)n2)CC1`, the cytotoxicity at 10 µM is -0.687%.

`COc1cc(N2C[C@H](C(=O)NC3CC3)[C@@H]3CCO[C@@H]3C2)ncn1`: the cytotoxicity at 10 µM was -5.47%.

For the compound `Cn1cc(N2CCC3(CCN(C(=O)[C@H]4CCCO4)C3)C2=O)cn1` (stereo partly drawn), the cytotoxicity at 10 µM was 0.893%.

As to `COc1ncccc1C(=O)N1CC[C@H]2C[C@@H](c3nccs3)O[C@@H]2C1`, the cytotoxicity at 10 µM was -0.123%.

As for `COc1ccc(N2CCC(C(=O)/N=c3/[nH]ccs3)CC2)nn1`, the cytotoxicity at 10 µM was -13.6%.

Turning to `O=C(CCn1ccccc1=O)Nc1ccc(C(=O)O)cc1`, the cytotoxicity at 10 µM amounted to 4.74%.

With `O=C(CNC(=O)c1c(F)cccc1Cl)Nc1ccc(F)cn1`, the cytotoxicity at 10 µM was found to be 8.46%.

Regarding `CC(C)(C)OC(=O)NC1CCC(NC(=O)c2ccc[nH]2)CC1` (stereo not drawn), the cytotoxicity at 10 µM was -17.1%.

Take `CCN(CC(=O)NC)S(=O)(=O)c1cnc2c(c1)c(C)nn2C`: the cytotoxicity at 10 µM is -1.56%.

As to `CCC(=O)Nc1ccc(F)c(S(=O)(=O)NC(C)(C)C)c1`, the cytotoxicity at 10 µM was -1.74%.

With `CC(C)c1cc(CN(C)C(=O)CN2CCC(C(N)=O)CC2)no1`, the cytotoxicity at 10 µM is -0.0154%.

Regarding `O=C(CCn1cncn1)N1CCC2(CC1)[C@H](O)C[C@@H]2OCCO`, the cytotoxicity at 10 µM was -0.387%.

In the case of `CN1N=C(C(=O)N2CCCC(CCc3ccccc3)C2)CCC1=O` (stereo not drawn), the cytotoxicity at 10 µM was -10.5%.

Consider `CC(=O)c1cc(CN2CCCC23CCN(c2ccccn2)CC3)cs1`, for which the cytotoxicity at 10 µM is -7.69%.

Turning to `COc1ccc(CC(=O)N2CCCC(Cn3cc(CN)nn3)C2)cc1` (stereo not drawn), the cytotoxicity at 10 µM came to 7.22%.

In the case of `c1cc(CCNc2ncnc3c2CCN(Cc2ccoc2)CC3)ccn1`, the cytotoxicity at 10 µM turned out to be 9.08%.

Regarding `Cc1nc(N2Cc3cnn(Cc4ccc(F)cc4)c3C2)no1`, the cytotoxicity at 10 µM was -3.05%.

With `Fc1ccc(Oc2ccc(CNCC3CNc4ccnn4C3)cn2)cc1` (stereo not drawn), the cytotoxicity at 10 µM was -11.6%.

For the compound `CCc1nccn1C1CCCN(C(=O)c2ccc3c(c2)nnn3C)C1` (stereo not drawn), the cytotoxicity at 10 µM is -10.6%.

`CCc1nc(C(=O)N2CCCCC2)nn1-c1ccccc1Cl`: the cytotoxicity at 10 µM was 2.1%.

For `CCC(O)CN1CCN(C(=O)c2cnc3n[nH]c(C)c3c2)CC1` (stereo not drawn), the cytotoxicity at 10 µM is -5%.

On to `COCCN(CCOC)C(=O)Nc1cc(C(F)(F)F)c[nH]c1=O`, for which the cytotoxicity at 10 µM was -4.28%.

On to `CC(=O)N(Cc1ncc(C)o1)C1CCN(CCc2cccs2)C1` (stereo not drawn), for which the cytotoxicity at 10 µM was -8.85%.

Turning to `Cc1cc(C)n(CC2CCCCN2CCC(=O)Nc2cc(C)on2)n1` (stereo not drawn), the cytotoxicity at 10 µM was -1.03%.

As for `CC(C)c1noc(C(C)N2CCN(Cc3ccsc3)CC2)n1` (stereo not drawn), the cytotoxicity at 10 µM was -6.85%.

On to `CC(=O)NCC1CCN(C(=O)c2csc(-c3ccc(C)cc3C)n2)CC1`, for which the cytotoxicity at 10 µM was -10.8%.

As to `Cc1cc(C(=O)N2CCN(C(=O)Cc3ccccn3)CC2)c(C)s1`, the cytotoxicity at 10 µM was 6.18%.

`O=C(c1cccc(CNS(=O)(=O)c2ccccc2F)c1)N1CCCC1`: the cytotoxicity at 10 µM was -0.0481%.

On to `CC(CNC(=O)Nc1cn[nH]c1)N1CCOCC1` (stereo not drawn), for which the cytotoxicity at 10 µM was 1.92%.

For the compound `Cc1nc(C)n(CC2CCCN(Cc3ccc(C(N)=O)cc3)C2)n1` (stereo not drawn), the cytotoxicity at 10 µM was 0.818%.

For the compound `Cc1nnc([C@@H]2C[C@H]3CN(C(=O)c4c(C)noc4C)C[C@H]3O2)[nH]1`, the cytotoxicity at 10 µM amounted to 15.2%.

As to `Cc1nc(Nc2nncs2)cc(C2CNC2)n1`, the cytotoxicity at 10 µM worked out at 5.88%.

As for `O=C1CC[C@H]2[C@H](CCN2c2ccccn2)N1CC1CCOCC1`, the cytotoxicity at 10 µM is -36.4%.

Turning to `CC(C)N1CCc2c(c(COc3cccnc3)nn2CC2CC2)C1`, the cytotoxicity at 10 µM was found to be 6.49%.

For the compound `Cc1noc(C)c1CN1CCOC2(CCCN(c3nncs3)C2)C1` (stereo not drawn), the cytotoxicity at 10 µM is -2.82%.

`CC(C)N(C)Cc1cncc2c1CCN(C(=O)c1cccc(C#N)c1)C2`: the cytotoxicity at 10 µM amounted to 4.01%.

As to `CC(C)=CCN1C(=O)[C@@H]2CC[C@H]1CN(c1ncccn1)C2`, the cytotoxicity at 10 µM is 9.14%.
